Measured values from article PMC3759693 (Genes & Development, 2013).

How the values were obtained:
[1] = tested on: recruitment of NBS1 R28A mutant to DNA damage sites; test: Laser microirradiation, relocation of NBS1 R28A-GFP in MEFs; format: cell-based, mouse; conditions: wild-type MEFs
Summary of the method: (§1)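 U2OS cells or MEFs (wild-type or knockout) on glass-bottomed dishes expressed GFP-fused proteins or mutants. Microirradiation used an equal laser pulse energy and exposure time for every cell, with live imaging. Where used, 100 nM olaparib, 10 μM GLTN or 10 μM wortmannin was added 1 h before irradiation. GFP intensity at the laser line was quantified; normalized curves from 50 cells over three experiments were averaged, ± SD.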

[2] = tested on: PARG-dependent PAR hydrolysis; test: PAR at DNA damage sites after laser microirradiation; format: cell-based; conditions: 10 μM GLTN; Supplemental Fig. 7C
[3] = tested on: recruitment of XRCC1 to DNA damage sites; test: Laser microirradiation, relocation of XRCC1; format: cell-based; conditions: olaparib treatment; Supplemental Fig. 10C
Summary of the method: as §1

[4] = tested on: wild-type or H2AX−/− MEFs; test: Colony formation assay after IR; format: cell-based, mouse; conditions: 100 nM olaparib, low dose of IR
Summary of the method: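 500 wild-type or H2AX−/− MEFs seeded per well, then given graded 137Cs IR doses with or without 100 nM olaparib present in the medium throughout culture. After 7 d, cells fixed and crystal violet-stained; colonies of >50 cells counted. Triplicates, mean ± SD, Student's t-test.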

[5] = tested on: recruitment of PNKP to DNA damage sites; test: Laser microirradiation, relocation of PNKP; format: cell-based
Summary of the method: as §1

G2/M checkpoint = test: G2/M checkpoints assay, phospho-histone H3 flow cytometry; format: cell-based; conditions: olaparib treatment
Summary of the method: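 Stable cells expressing siRNA-resistant Flag-tagged wild-type NBS1 were pretreated with or without olaparib, then given 0 or 2 Gy IR with 1 h recovery. Cells fixed in 70% ethanol and stained with rabbit anti-phospho-histone H3 (Ser10) plus FITC anti-rabbit secondary. RNase A treatment and propidium iodide staining followed. pH3-positive fraction measured by flow cytometry.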

early activation of ATM = test: Western blot of pATM; format: cell-based; conditions: after IR, cells pretreated with olaparib
Summary of the method: (§2)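 U2OS cells were given 137Cs IR (10 Gy or indicated doses) and lysed at indicated times. Where used, 100 nM olaparib was added 1 h […]. Lysis on ice in NETN-100 (20 mM Tris-HCl pH 8.0, 100 mM NaCl, 1 mM EDTA, 0.5% NP-40). Soluble fractions were immunoprecipitated and western blotted with the indicated antibodies (e.g., anti-PAR, pATM, pCHK2, pSQpTQ). Triplicates.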

[6] = tested on: early DNA damage repair in U2OS cells; test: Neutral comet assay; format: cell-based; conditions: 4 Gy IR, olaparib treatment
[7] = tested on: in vivo interaction between PAR and PNKP, APTX, Ligase4, XRCC1, NBS1; test: Co-IP of PAR with FHA/BRCT domain-containing proteins after IR; format: cell-based; conditions: olaparib pretreatment
Summary of the method: as §2

[8] = tested on: early phosphorylation of 53BP1; test: IP/Western blot of 53BP1 phosphorylation after IR; format: cell-based; conditions: cells pretreated with olaparib, then irradiated
Summary of the method: as §2

[9] = tested on: recruitment of DNA Ligase4 to DNA damage sites; test: Laser microirradiation, relocation of Ligase4; format: cell-based; conditions: olaparib treatment; Supplemental Fig. 10B
Summary of the method: as §1

[10] = tested on: recruitment of NBS1 to DNA damage sites; test: Laser microirradiation, relocation of NBS1-GFP in MEFs; format: cell-based, mouse; conditions: 100 nM olaparib 1 h before laser microirradiation
Summary of the method: as §1

[11] = tested on: recruitment of NBS1 to DNA damage sites; test: Laser microirradiation, relocation of NBS1-GFP in U2OS cells; format: cell-based; conditions: 10 μM wortmannin 1 h before laser microirradiation
Summary of the method: as §1

BRCT domain of BRCA1 = BRCT domain of BRCA1 (Homo sapiens, UniProt P38398); test: Affinity of BRCA1 BRCT domain with PAR; format: binding
Chain of BRCT domain of BRCA1 (P38398 1646-1859 limits assumed): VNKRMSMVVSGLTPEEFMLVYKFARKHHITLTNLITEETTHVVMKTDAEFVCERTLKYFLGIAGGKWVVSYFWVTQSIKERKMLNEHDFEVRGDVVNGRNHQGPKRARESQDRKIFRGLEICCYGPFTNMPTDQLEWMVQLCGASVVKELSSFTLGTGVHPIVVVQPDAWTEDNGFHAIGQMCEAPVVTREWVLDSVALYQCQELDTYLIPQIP
Summary of the method: (§3)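 Recombinant domains expressed in E. coli, or by baculovirus for NBS1 FHA+BRCT (C-terminal GST), and purified. ITC at 16°C: protein at 20∼60 μM final in 10 mM Na2HPO4 (pH 7.5), 100 mM NaCl. Syringe ligand (PAR, ADP-ribose or iso-ADP-ribose) at 150∼750 μM final in the same buffer, with PAR counted as ADP-ribose units. 0.4 μL preinjection, then 19 × 2 μL injections at 120 sec, 1000 rpm. Isotherms integrated and fitted.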

BRCT domain of MDC1 = biological target: T1, BRCT domain of MDC1 (Homo sapiens, UniProt Q14676); test: Affinity of MDC1 BRCT domain with PAR; format: binding
T1 sequence (Q14676 1891-2089 limits assumed): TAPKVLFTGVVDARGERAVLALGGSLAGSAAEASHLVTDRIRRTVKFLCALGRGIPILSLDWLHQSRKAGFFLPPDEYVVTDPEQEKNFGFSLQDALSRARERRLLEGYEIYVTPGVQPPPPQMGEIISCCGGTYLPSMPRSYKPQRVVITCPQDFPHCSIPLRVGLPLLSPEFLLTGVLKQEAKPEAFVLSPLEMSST
Summary of the method: as §3

[12] = biological target: XRCC1 (amino acids 379–400) peptide (Homo sapiens, UniProt P18887); test: Dot blot, pull-down or ITC with XRCC1 peptide; format: binding; conditions: pull-down, or ITC assay, data not shown
Chain of XRCC1 (amino acids 379–400) peptide (P18887 379-400 limits assumed): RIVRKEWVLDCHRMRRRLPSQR

FHA domain of CHK2 = FHA domain of CHK2 (Homo sapiens, UniProt O96017); test: Interaction with CHK2 FHA domain; format: binding; conditions: Supplemental Fig. 3
Chain of FHA domain of CHK2 (O96017 113-175 limits assumed): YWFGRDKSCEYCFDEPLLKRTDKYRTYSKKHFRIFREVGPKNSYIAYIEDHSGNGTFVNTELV
Summary of the method: as §3

FHA domain of RNF8 = biological target: T2, FHA domain of RNF8 (Homo sapiens, UniProt O76064); test: Interaction with RNF8 FHA domain; format: binding; conditions: Supplemental Fig. 3
T2 sequence (O76064 38-92 limits assumed): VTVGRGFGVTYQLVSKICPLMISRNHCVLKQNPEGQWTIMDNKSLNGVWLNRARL
Summary of the method: as §3

O=C(OC[C@H]1O[C@@H](OC(=O)c2cc(O)c(O)c(OC(=O)c3cc(O)c(O)c(O)c3)c2)[C@H](OC(=O)c2cc(O)c(O)c(OC(=O)c3cc(O)c(O)c(O)c3)c2)[C@@H](OC(=O)c2cc(O)c(O)c(OC(=O)c3cc(O)c(O)c(O)c3)c2)[C@@H]1OC(=O)c1cc(O)c(O)c(OC(=O)c2cc(O)c(O)c(O)c2)c1)c1cc(O)c(O)c(OC(=O)c2cc(O)c(O)c(O)c2)c1 [GLTN, gallotannin]
retention of NBS1 R28A mutant at DNA damage sites ([1]; GLTN treatment): stabilized NBS1 at DNA damage sites | half-life of PAR at DNA damage sites [2]: significantly prolonged

O=C(c1cc(Cc2n[nH]c(=O)c3ccccc23)ccc1F)N1CCN(C(=O)C2CC2)CC1 [olaparib]
fast recruitment of XRCC1 to DNA damage sites [3]: abolished fast recruitment | sensitivity to IR-induced DNA damage (colony formation) ([4]; H2AX−/− MEFs): hypersensitive | sensitivity to IR-induced DNA damage (colony formation) ([4]; wild-type MEFs): could still be resistant | early recruitment of PNKP to DNA damage sites ([5]; olaparib treatment, Supplemental Fig. 9A): impaired the early recruitment | arrest at the G2/M boundary after IR (G2/M checkpoint): could not be fully arrested at the G2/M boundary | recruitment of NBS1 R28A mutant to DNA damage sites ([1]; olaparib treatment): abolished the recruitment of NBS1 | early activation of ATM (early activation of ATM): impaired | DNA damage repair (comet assay tail moment) [6]: significantly impaired | in vivo interaction of FHA/BRCT domain-containing proteins with PAR [7]: no longer interacted with PAR in vivo | early phosphorylation of 53BP1 [8]: clearly suppressed | early recruitment of DNA Ligase4 to DNA damage sites [9]: impaired the early recruitment | recruitment of NBS1 to DNA damage sites ([10]; H2AX−/− cells): abolished both the fast recruitment and slow accumulation of NBS1 | relocation of NBS1 to DNA damage sites ([10]; MDC1−/− cells): abolished the relocation of NBS1 | recruitment of NBS1 to DNA damage sites ([10]; wild-type MEFs): abolished the early recruitment of NBS1

COC[C@H]1OC(=O)c2coc3c2[C@@]1(C)C1=C(C3=O)[C@@H]2CCC(=O)[C@@]2(C)C[C@H]1OC(C)=O [wortmannin]
retention of PNKP at DNA damage sites ([5]; wortmannin treatment, Supplemental Fig. 9D): significantly impaired | recruitment of NBS1 to DNA damage sites [11]: could still be recruited

poly(ADP-ribose) [PAR]
affinity with PAR (BRCT domain of BRCA1): do not have the affinity | affinity with PAR (BRCT domain of MDC1): do not have the affinity | binding between the peptide and PAR [12]: did not detect any binding | interaction with the FHA domain (FHA domain of CHK2): failed to interact | interaction with the FHA domain (FHA domain of RNF8): failed to interact
